The values that follow come from ChEMBL document CHEMBL4393678, “Novel Tetrahydroquinazolinamines as Selective Histamine 3 Receptor Antagonists for the Treatment of Obesity” (J Med Chem, 2019).

One may read the Vd/F as the apparent distribution volume after extravascular dosing. The term Tmax denotes the time at which the peak concentration occurs.

Calls of active or inactive are those of the source. No cut-off for these calls is given here.

For data set [1], the system named is Mus musculus. Description: Anti-obesity activity in 16 hrs fasted high fat diet-induced obese C57BL/6J mouse model assessed as change in blood glucose level at 10 to 20 mg/kg, po treated prior to glucose addition measured after 15 to 120 mins by IPGTT. Type of data set: functional, organism-based. The gist of the method:
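Mice fasted 16 h; baseline tail-vein glucose read by glucometer. Glucose given i.p. at 2 g/kg (C57BL/6J) or 1 g/kg (db/db).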

Data set [2] can be described thus: Apparent volume of distribution in C57BL/6J mouse brain at 20 mg/kg, po by LC-MS/MS analysis. Type of data set: ADME, organism-based. The gist of the method:
(§1)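 Male C57BL/6J mice (6-8 weeks, 20 ± 5 g) fasted overnight (12-16 h) got a single 20 mg/kg oral dose as 2.5 mg/mL suspension in 1% w/v gum acacia; n=5 per time point. Serum and brain (PBS homogenate 1:6 w/v) sampled up to 24 h. Parent and demethylated metabolite quantified by LC-MS/MS after liquid-liquid extraction (C18, MRM, phenacetin internal standard; linear 0.25-200 ng/mL). Two-compartment open model fit.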

The target in data set [3] is T1, G-protein coupled bile acid receptor 1 (Homo sapiens) (UniProt Q8TDU6).
T1 sequence (whole entry): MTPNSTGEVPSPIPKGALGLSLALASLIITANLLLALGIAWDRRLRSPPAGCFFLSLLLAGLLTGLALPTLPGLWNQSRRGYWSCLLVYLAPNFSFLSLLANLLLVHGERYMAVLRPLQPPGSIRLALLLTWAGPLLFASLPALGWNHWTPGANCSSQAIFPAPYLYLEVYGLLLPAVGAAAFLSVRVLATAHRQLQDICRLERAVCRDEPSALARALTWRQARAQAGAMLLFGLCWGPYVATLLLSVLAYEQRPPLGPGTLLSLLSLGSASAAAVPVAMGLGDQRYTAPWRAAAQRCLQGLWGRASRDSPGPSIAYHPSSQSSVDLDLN
Kind of data set: Agonist activity at Gs-coupled GPBAR1 (unknown origin) expressed in HEK293T cells assessed as inhibition of forskolin-stimulated cAMP accumulation preincubated for 10 to 15 followed by forskolin-stimulation by Glo-sensor assay. Type of data set: functional, cell-based. Background: Cyclic AMP is a second messenger, typically raised through Gs and lowered through Gi signalling.

The subject of data set [4] is Mus musculus. Kind of data set: Anorexic effect in 12 hrs fasted db/db-induced obese C57BL/6J mouse model assessed as reduction in cumulative food intake at 20 mg/kg, po pretreated for 30 mins followed by food addition measured after 4 hrs relative to control. Type of data set: functional. The arrangement: scale not given: the % may be the effect or the level left. An outline of the steps:
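Mice starved 12 h (8:00 am to 8:00 pm) with water available, then housed singly. Compound given orally in 5% gum acacia in normal saline; vehicle group received the same. Cumulative food intake measured over 4 h of the night phase (9:00 pm to 1:00 am), starting 30 min after dosing. Antagonism arms: imitet 5 mg/kg i.p. 30 min before compound, or α-methyl-DL-histidine 20 mg/kg i.p. 2 h before.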

The subject of data set [5] is Mus musculus. Kind of data set: Anti-obesity activity in high fat diet-induced obese C57BL/6J mouse model assessed as reduction in body weight at 10 to 20 mg/kg, po. Type of data set: functional, organism-based. To be noted: TDE = time-dependent effect.
In data set [6] the target is Histamine H1 receptor (Homo sapiens) (UniProt P35367). Kind of data set: Agonist activity at H1R (unknown origin) expressed in HEK293 cells harboring luc2P/NFAT-RE plasmid at 10 uM after 6 to 8 hrs by luciferase reporter gene assay. The data set is classed as cell-based. An outline of the steps: (§2)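 NFAT-RE luciferase assay in HEK293T cells transiently co-transfected with luc2P/NFAT-RE plasmid and receptor plasmid. Cells plated in DMEM and incubated overnight at 37 °C, 5% CO₂. Compounds and reference ligands applied for 6-8 h. Luciferase read after adding Bright-Glo substrate (1 mg/ml final).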

Data set [7] concerns the target D(3) dopamine receptor (Homo sapiens) (UniProt P35462). Description: Agonist activity at D3 receptor (unknown origin).
Data set [8] concerns Mus musculus. Description: Anti-obesity activity in high fat diet-induced obese C57BL/6J mouse model assessed as change in LDL level at 10 to 20 mg/kg, po measured after 6 weeks. The data set is classed as functional, organism-based. An outline of the steps: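 At the end of treatment (six weeks HFD, four weeks db/db), mice euthanized with avertin 350 mg/kg. Blood taken by cardiac puncture into 3.8% sodium citrate. Plasma separated at 4000 rpm and stored at -80 °C. TG, TC, HDLc and LDLc measured on a bio-analyzer.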

In data set [9] the target is T2, Muscarinic acetylcholine receptor M1 (Homo sapiens) (UniProt P11229).
T2 sequence (whole entry): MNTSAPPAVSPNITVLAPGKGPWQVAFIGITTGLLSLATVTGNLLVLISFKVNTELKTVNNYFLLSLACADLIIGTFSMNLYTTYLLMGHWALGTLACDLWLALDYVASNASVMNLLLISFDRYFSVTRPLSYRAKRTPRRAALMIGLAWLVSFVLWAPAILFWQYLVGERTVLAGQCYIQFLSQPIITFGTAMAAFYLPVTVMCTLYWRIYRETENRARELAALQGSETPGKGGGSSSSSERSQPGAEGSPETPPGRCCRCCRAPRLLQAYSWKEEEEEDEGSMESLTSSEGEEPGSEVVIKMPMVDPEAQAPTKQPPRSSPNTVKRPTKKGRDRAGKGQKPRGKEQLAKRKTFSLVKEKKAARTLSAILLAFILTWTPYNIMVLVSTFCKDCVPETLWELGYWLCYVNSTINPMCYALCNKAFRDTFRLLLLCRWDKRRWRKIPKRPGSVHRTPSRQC
Description: Antagonist activity at M1R (unknown origin) expressed in HEK293 cells harboring luc2P/NFAT-RE plasmid at 10 uM after 6 to 8 hrs by luciferase reporter gene assay. The data set is classed as cell-based. The gist of the method: as §2
On the technique in general: Reporter assays use an easily measured gene product as a stand-in for the process of interest.

The nature of data set [10]: Tmax in C57BL/6J mouse serum assessed as 4-(2-Amino-8-methyl-5,6,7,8-tetrahydroquinazolin-4-yl)phenol level at 20 mg/kg, po by LC-MS/MS analysis. Type of data set: ADME, organism-based. To be noted: in vivo. The gist of the method:
as §1

Data set [11] has as its system Mus musculus. Description: Anti-obesity activity in high fat diet-induced obese C57BL/6J mouse model assessed as reduction in body fat mass at 20 mg/kg, po measured after 6 weeks relative to control by NMR-based magnetic resonance imaging analysis. Type of data set: functional. The arrangement: scale not given: the % may be the effect or the level left.
Data set [12] addresses Free fatty acid receptor 1 (Homo sapiens) (UniProt O14842). Kind of data set: Antagonist activity at GPR40 (unknown origin) expressed in HEK293 cells harboring luc2P/NFAT-RE plasmid at 10 uM after 6 to 8 hrs by luciferase reporter gene assay. Type of data set: cell-based. The gist of the method:
as §2

The nature of data set [13]: Tmax in C57BL/6J mouse brain at 20 mg/kg, po by LC-MS/MS analysis. Type of data set: ADME, organism-based. An outline of the steps: as §1
Data set [14] deals with Free fatty acid receptor 1 (Homo sapiens) (UniProt O14842). Kind of data set: Agonist activity at GPR40 (unknown origin) expressed in HEK293 cells harboring luc2P/NFAT-RE plasmid at 10 uM after 6 to 8 hrs by luciferase reporter gene assay. The data set is classed as cell-based. The gist of the method:
as §2

A short description of data set [15]: Protein binding in C57BL/6J mouse plasma by equilibrium dialysis method. The note with it: read-out: PPB (converted). The data set is classed as ADME, cell-free. The gist of the method:
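Plasma protein binding and unbound fraction in mouse brain tissue homogenate measured by equilibrium dialysis.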
On the technique in general: In equilibrium dialysis only unbound substance equilibrates across the membrane.

Data set [16] can be described thus: Half life in C57BL/6J mouse serum assessed as 4-(2-Amino-8-methyl-5,6,7,8-tetrahydroquinazolin-4-yl)phenol level at 20 mg/kg, po by LC-MS/MS analysis. To be noted: in vivo. The data set is classed as ADME, organism-based. An outline of the steps:
as §1

Sequence of Free fatty acid receptor 1 (Homo sapiens) (O14842 whole entry): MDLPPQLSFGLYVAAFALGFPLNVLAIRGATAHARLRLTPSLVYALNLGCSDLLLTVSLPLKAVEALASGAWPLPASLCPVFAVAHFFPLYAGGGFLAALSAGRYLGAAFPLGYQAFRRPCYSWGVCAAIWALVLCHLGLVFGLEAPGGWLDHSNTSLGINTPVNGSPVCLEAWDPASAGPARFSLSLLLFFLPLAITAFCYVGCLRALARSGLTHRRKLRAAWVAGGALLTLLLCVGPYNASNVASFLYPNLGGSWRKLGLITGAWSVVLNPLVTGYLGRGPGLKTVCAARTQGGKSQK
Sequence of Histamine H1 receptor (Homo sapiens) (P35367 whole entry): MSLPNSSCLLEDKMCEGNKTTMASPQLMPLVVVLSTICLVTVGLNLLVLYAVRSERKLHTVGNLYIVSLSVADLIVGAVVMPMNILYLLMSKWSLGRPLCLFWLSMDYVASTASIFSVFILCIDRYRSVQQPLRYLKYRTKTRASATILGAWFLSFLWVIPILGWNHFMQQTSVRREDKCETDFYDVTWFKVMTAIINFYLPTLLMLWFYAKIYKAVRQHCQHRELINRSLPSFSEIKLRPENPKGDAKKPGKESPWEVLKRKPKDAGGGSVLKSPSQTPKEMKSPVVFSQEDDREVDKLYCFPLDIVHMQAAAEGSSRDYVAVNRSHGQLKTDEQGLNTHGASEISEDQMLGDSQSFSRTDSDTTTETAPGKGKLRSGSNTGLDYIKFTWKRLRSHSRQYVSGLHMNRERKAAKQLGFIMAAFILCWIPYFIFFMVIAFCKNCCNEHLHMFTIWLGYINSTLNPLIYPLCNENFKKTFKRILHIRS
Sequence of D(3) dopamine receptor (Homo sapiens) (P35462 whole entry): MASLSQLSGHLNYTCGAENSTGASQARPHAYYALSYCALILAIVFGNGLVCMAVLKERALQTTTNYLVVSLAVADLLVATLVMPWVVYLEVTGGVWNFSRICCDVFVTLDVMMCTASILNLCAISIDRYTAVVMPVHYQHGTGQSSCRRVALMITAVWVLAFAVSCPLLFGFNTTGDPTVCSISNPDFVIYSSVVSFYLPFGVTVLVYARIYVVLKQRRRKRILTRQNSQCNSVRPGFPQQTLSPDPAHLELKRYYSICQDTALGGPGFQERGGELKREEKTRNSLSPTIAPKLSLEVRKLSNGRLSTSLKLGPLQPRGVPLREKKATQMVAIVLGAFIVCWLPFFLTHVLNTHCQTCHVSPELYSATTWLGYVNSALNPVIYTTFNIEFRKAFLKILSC

`COc1ccc(-c2nc(N)nc3c2CCCC3C)cc1` (racemic): the outcome (in the data set on Mus musculus [1]; in data set [3]; in data set [6]; in data set [7]; with Mus musculus [8]; in data set [14]) was inactive. Further, the Vd/F in [2] is 28.3 L/kg. The Activity with Mus musculus [4] was 33%; in the data set on Mus musculus [5] it was “Tde”; in the data set on Mus musculus [11] it was 27.1%. The inhibition entry in [9] and in data set [12] was “inactive” throughout. Also, the Tmax in data set [10] is 15 min; in [13], 30 min. Moreover, the fraction unbound in data set [15] was 0.0424. In addition, in data set [16], the t1/2 came out at 126 min.
